From ChEMBL document CHEMBL2086296, “Synthesis of novel quinoline-2-one based chalcones of potential anti-tumor activity” (Eur J Med Chem, 2012)

Legend:
[1] = test system: SF-295; test: Cytotoxicity against human SF295 cells after 24 hrs by SRB assay; assay type: functional; settings: SF-295, 24 h
Outline: (§1)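 NCI 60-line screen. Cells in RPMI 1640 with 5% FBS and 2 mM L-glutamine, seeded at 5,000–40,000 cells/well by doubling time, then incubated 24 h at 37 °C, 5% CO2 before dosing. Time-zero plates fixed with TCA at drug addition. DMSO stocks diluted in medium with gentamicin to five concentrations, […]. Protein read by SRB staining. GI50, TGI and LC50 derived relative to control and time-zero.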

[2] = test system: COLO 205; test: Cytotoxicity against human COLO205 cells after 24 hrs by SRB assay; assay type: cell-based; settings: colo 205, 24 h
Outline: (§2)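 NCI 60-cell screen. Cells grown in RPMI 1640 with 5% FBS and 2 mM L-glutamine, seeded at 5,000–40,000 cells/well, preincubated 24 h at 37 °C in 5% CO2. Drug stock in DMSO, diluted in medium with gentamicin; five final concentrations, 100, 10, 1.0, 0.1 and […]. Time-zero plates were TCA-fixed. Protein read by SRB staining; GI50, TGI and LC50 taken relative to time-zero.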

[3] = test system: KM12; test: (§3) Cytotoxicity against human KM12 cells after 24 hrs by SRB assay; assay type: cell-based; settings: km12, 24 h; outline: as §2
[4] = test system: RXF 393; test: Cytotoxicity against human RXF393 cells after 24 hrs by SRB assay; assay type: functional; settings: RXF 393, 24 h; outline: as §1
[5] = test system: SNB-19; test: Cytotoxicity against human SNB19 cells after 24 hrs by SRB assay; assay type: functional; settings: SNB-19, 24 h
Outline: (§4)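 NCI 60-cell screen. Cells are grown in RPMI 1640 with 5% FBS and 2 mM L-glutamine and seeded at 5,000–40,000 cells/well according to doubling time. They are preincubated 24 h at 37 °C in 5% CO2, and Tz plates are TCA-fixed at drug addition. Drug stock is in DMSO, diluted in medium with gentamicin, and tested at five concentrations (100, 10, 1.0, 0.1, […]). Protein is read by SRB staining. GI50, TGI and LC50 are derived relative to time-zero and control wells.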

[6] = test system: SW-620; test: Cytotoxicity against human SW620 cells after 24 hrs by SRB assay; assay type: functional; settings: SW-620, 24 h; outline: as §4
[7] = test system: U-251; test: Cytotoxicity against human U251 cells after 24 hrs by SRB assay; assay type: cell-based; settings: u-251, 24 h
Outline: (§5)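 NCI 60-cell-line screen: cells grown in RPMI 1640 with 5% FBS and 2 mM L-glutamine, seeded at 5,000–40,000 cells/well by doubling time, and preincubated 24 h at 37 °C in 5% CO2. Time-zero plates were TCA-fixed. DMSO stocks were diluted in medium with gentamicin to five concentrations (100, 10, 1.0, 0.1, […]). Protein was read by SRB, and GI50, TGI and LC50 were derived against time-zero.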

[8] = test system: NCI-H23; test: Cytotoxicity against human NCI-H23 cells after 24 hrs by SRB assay; assay type: functional; settings: NCI-H23, 24 h; outline: as §1
[9] = test system: MCF7; test: Cytotoxicity against human MCF7 cells after 24 hrs by SRB assay; assay type: cell-based; settings: mcf7, 24 h; outline: as §2
[10] = test system: SK-MEL-2; test: Cytotoxicity against human SK-MEL-2 cells after 24 hrs by SRB assay; assay type: cell-based; settings: sk-mel-2, 24 h; outline: as §2
[11] = test system: HCT-15; test: Cytotoxicity against human HCT15 cells after 24 hrs by SRB assay; assay type: cell-based; settings: hct-15, 24 h; outline: as §2
[12] = test system: ACHN; test: Cytotoxicity against human ACHN cells after 24 hrs by SRB assay; assay type: functional; outline: as §1
[13] = test system: CCRF-CEM; test: Cytotoxicity against human CCRF-CEM cells after 24 hrs by SRB assay; assay type: functional; outline: as §1
[14] = test system: NCI-H226; test: Cytotoxicity against human NCI-H226 cells after 24 hrs by SRB assay; assay type: cell-based; settings: nci-h226, 24 h; outline: as §2
[15] = test system: SR; test: Cytotoxicity against human SR cells after 24 hrs by SRB assay; assay type: cell-based; outline: as §5
[16] = test system: T47D; test: (§6) Cytotoxicity against human T47D cells after 24 hrs by SRB assay; assay type: functional; outline: as §4
[17] = test system: DU-145; test: Cytotoxicity against human DU145 cells after 24 hrs by SRB assay; assay type: cell-based; settings: du-145, 24 h; outline: as §2
[18] = test system: HL-60; test: Cytotoxicity against human HL60 cells after 24 hrs by SRB assay; assay type: functional; settings: HL-60, 24 h; outline: as §1
[19] = test system: HOP-62; test: Cytotoxicity against human HOP62 cells after 24 hrs by SRB assay; assay type: cell-based; settings: hop-62, 24 h; outline: as §2
[20] = test system: M14; test: (§7) Cytotoxicity against human M14 cells after 24 hrs by SRB assay; assay type: functional; settings: M14, 24 h; outline: as §1
[21] = test system: MDA-MB-468; test: Cytotoxicity against human MDA-MB-468 cells after 24 hrs by SRB assay; assay type: cell-based; settings: mda-mb-468, 24 h; outline: as §2
[22] = test system: SK-MEL-28; test: (§8) Cytotoxicity against human SK-MEL-28 cells after 24 hrs by SRB assay; assay type: functional; settings: SK-MEL-28, 24 h; outline: as §1
[23] = test system: KM12; test: as §3; assay type: functional; settings: KM12, 24 h; outline: as §1
[24] = test system: SF-268; test: (§9) Cytotoxicity against human SF268 cells after 24 hrs by SRB assay; assay type: functional; settings: SF-268, 24 h; outline: as §1
[25] = test system: SK-MEL-28; test: as §8; assay type: cell-based; settings: sk-mel-28, 24 h; outline: as §2
[26] = test system: SF-268; test: as §9; assay type: cell-based; settings: sf-268, 24 h; outline: as §2
[27] = test system: MDA-MB-435; test: Cytotoxicity against human MDA-MB-435 cells after 24 hrs by SRB assay; assay type: cell-based; settings: mda-mb-435, 24 h; outline: as §2
[28] = test system: OVCAR-3; test: Cytotoxicity against human OVCAR3 cells after 24 hrs by SRB assay; assay type: cell-based; settings: ovcar-3, 24 h; outline: as §2
[29] = test system: TK-10; test: Cytotoxicity against human TK10 cells after 24 hrs by SRB assay; assay type: functional; settings: TK-10, 24 h; outline: as §4
[30] = test system: CAKI-1; test: Cytotoxicity against human CAKI-1 cells after 24 hrs by SRB assay; assay type: functional; settings: CAKI-1, 24 h; outline: as §1
[31] = test system: M14; test: as §7; assay type: cell-based; settings: m14, 24 h; outline: as §2
[32] = test system: T47D; test: as §6; assay type: cell-based; outline: as §5
[33] = test system: UACC-257; test: (§10) Cytotoxicity against human UACC257 cells after 24 hrs by SRB assay; assay type: cell-based; settings: uacc-257, 24 h; outline: as §5
[34] = test system: UACC-257; test: as §10; assay type: functional; settings: UACC-257, 24 h; outline: as §4
[35] = test system: A549; test: Cytotoxicity against human A549 cells after 24 hrs by SRB assay; assay type: functional; settings: A549, 24 h; outline: as §1
[36] = test system: 786-0; test: Cytotoxicity against human 786-0 cells after 24 hrs by SRB assay; assay type: functional; settings: 786-0, 24 h; outline: as §1
[37] = test system: SK-OV-3; test: (§11) Cytotoxicity against human SKOV3 cells after 24 hrs by SRB assay; assay type: functional; settings: SK-OV-3, 24 h; outline: as §1
[38] = test system: SK-OV-3; test: as §11; assay type: cell-based; settings: sk-ov-3, 24 h; outline: as §5

O=C(/C=C/c1cc2ccccc2[nH]c1=O)c1ccc(O)cc1
GI50 [1]: 7.04 µM
TGI [1]: 44 µM
LC50 [2]: 76.8 µM
LC50 [3]: 15.4 µM
GI50 [4]: 1.65 µM
TGI [4]: 3.23 µM
GI50 [5]: 4.59 µM
TGI [5]: 18 µM
GI50 [6]: 1.89 µM
TGI [6]: 4.45 µM
LC50 [7]: 45.3 µM
GI50 [8]: 3.18 µM
TGI [8]: 20 µM
LC50 [9]: 82.9 µM
LC50 [10]: 48.3 µM
LC50 [11]: > 100 µM
GI50 [12]: 2.67 µM
TGI [12]: 8.86 µM
GI50 [13]: 2.38 µM
TGI [13]: > 100 µM
LC50 [14]: 34.5 µM
LC50 [15]: > 100 µM
GI50 [16]: 4.19 µM
TGI [16]: 20.4 µM
LC50 [17]: 38 µM
GI50 [18]: 2.66 µM
TGI [18]: 6.86 µM
LC50 [19]: 85.2 µM
GI50 [20]: 2.6 µM
TGI [20]: 6.57 µM
LC50 [21]: 19.8 µM
GI50 [22]: 5.11 µM
TGI [22]: 19.5 µM
GI50 [23]: 1.89 µM
TGI [23]: 4.5 µM
GI50 [24]: 3.76 µM
TGI [24]: 23.3 µM
LC50 [25]: 66.3 µM
LC50 [26]: > 100 µM
LC50 [27]: > 100 µM
LC50 [28]: 35 µM
GI50 [29]: 3.81 µM
TGI [29]: 11.8 µM
GI50 [30]: 4.71 µM
TGI [30]: > 100 µM
LC50 [31]: > 100 µM
LC50 [32]: 79.6 µM
LC50 [33]: 47.9 µM
GI50 [34]: 3.87 µM
TGI [34]: 16 µM
GI50 [35]: 2.73 µM
TGI [35]: 11.8 µM

O=C(/C=C/c1cc2ccccc2[nH]c1=O)c1ccc(Cl)cc1
GI50 [1]: 4.57 µM
TGI [1]: 38.3 µM
GI50 [36]: 13.8 µM
TGI [36]: > 100 µM
LC50 [2]: > 100 µM
LC50 [3]: 98.9 µM
GI50 [4]: 4.32 µM
TGI [4]: 29.9 µM
GI50 [5]: 5.11 µM
TGI [5]: > 100 µM
GI50 [6]: 3.38 µM
TGI [6]: 12.1 µM
LC50 [7]: 39.7 µM
GI50 [8]: 5.37 µM
TGI [8]: 93.3 µM
LC50 [9]: > 100 µM
LC50 [10]: 72.6 µM
LC50 [11]: > 100 µM
GI50 [12]: 7.27 µM
TGI [12]: 27.4 µM
GI50 [13]: 3.5 µM
TGI [13]: > 100 µM
LC50 [14]: > 100 µM
LC50 [15]: > 100 µM
GI50 [16]: 7.31 µM
TGI [16]: > 100 µM
LC50 [17]: > 100 µM
GI50 [18]: 2.47 µM
TGI [18]: > 100 µM
TGI [37]: > 100 µM
LC50 [19]: > 100 µM
GI50 [20]: 7.54 µM
TGI [20]: 39.7 µM
LC50 [21]: 53.2 µM
GI50 [22]: 17.7 µM
TGI [22]: 72.5 µM
GI50 [23]: 3.23 µM
TGI [23]: 16.3 µM
GI50 [24]: 7.15 µM
TGI [24]: 63.1 µM
LC50 [25]: > 100 µM
LC50 [26]: > 100 µM
LC50 [27]: > 100 µM
LC50 [28]: > 100 µM
GI50 [29]: 5.05 µM
TGI [29]: 20.8 µM
GI50 [30]: 1.6 µM
TGI [30]: 3.3 µM
LC50 [38]: > 100 µM
LC50 [31]: > 100 µM
LC50 [32]: > 100 µM
LC50 [33]: > 100 µM
GI50 [34]: 7.78 µM
TGI [34]: 46.9 µM
GI50 [35]: 7.24 µM
TGI [35]: > 100 µM
